Assay outcomes as filed in PubChem BioAssay.
This is a sample that favours compounds with a hit; in the whole collection about 2% have one here.
PABP polyA inh: PABP-poly(A) binding inhibition. 290,000 compounds, 1% hits. inhibition, % at 35 µM. PABP-poly(A) RNA binding, fluorescence polarization. P11940;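 further: calls also rest on retests at 20 µM and on dose response follow-up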
eIF4H inh: inhibitors of RNA binding by human eIF4H; Q15056; eIF4H fluorescence polarization binding assay; inhibition, % at 35 µM; 290,000 compounds, 0.94% hits;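 further: calls also rest on retests at 20 µM and on dose response follow-up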
core dimer inh: HCV core protein dimerization inhibition; TR-FRET GST/Flag-core106 dimerization, 1536-well; inhibition, % at 5 µM; 300,000 compounds, 0.33% hits; AID 1899;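 active means inhibition above the mean of all tested compounds plus 3 SD, set per screening campaign, cut at about 45% in these data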
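Material: Tagged HCV core106 pair (GST and Flag) | Amount: GST-core106 13.5 nM, Flag-core106 17 nM | Medium: KF-containing HEPES buffer, pH 7.45, DTT, CHAPS, BSA | Reagent: Eu donor and XL665 acceptor anti-tag antibodies | Schedule: 4 h at 22.5 °C | Technique: Time-resolved FRET, ex 340 nm, em 617 and 671 nm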
DNA FID counter: fluorescent intercalator displacement, NS3 helicase counter-screen; 290,000 compounds, 0.17% hits; inhibition, % at 7.9 µM; DNA fluorescent intercalator displacement, fluorescence; AID 1845; in the data active means inhibition above about 37%;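 further: higher means more ethidium bromide displaced from hairpin DNA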
MLLE-PAM2 inh: inhibitors of microRNA-mediated deadenylation, human PABP1 MLLE binding. P11940. GST-MLLE / FITC-PAM2 fluorescence polarization. inhibition, % at 20 µM. 360,000 compounds, 0.36% hits; in the data active means inhibition above about 35%, passing the limit was not always enough
HCV NS3 hel inh: blocks Hepatitis C virus NS3 helicase unwinding; NS3 helicase DNA unwinding, Cy5 molecular beacon fluorescence; inhibition, % at 10.9 µM; 290,000 compounds, 0.56% hits; AID 1800;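 active means inhibition above the mean of all tested compounds plus 3 SD, set per campaign, cut at about 35% in these data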
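Material: hepatitis C virus NS3 helicase domain fragment enzyme; measured by: Cy5 fluorescence, 0 and 60 min reads; control set: DMSO and thioflavine S; incubation: 60 min unwinding reaction at 25 °C after ATP addition; read-out basis: % inhibition from 60/0 min fluorescence ratio, DMSO 0%, thioflavine S 100%; repeats: singlicate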
Numbers stand for hits; n = inactive; u = inconclusive; x = not tested or not shown; + = active, no number. Unless noted, how the calls were made is not given here.

SMILES | PABP polyA inh | eIF4H inh | core dimer inh | DNA FID counter | MLLE-PAM2 inh | HCV NS3 hel inh
CCCS(=O)(=O)NC(=O)C1(C)CCN(C(=O)c2ccc(SC(F)(F)F)cc2)C1 (centres undefined) | x | x | x | x | n | x
COc1ccccc1OC(=O)c1cc2ccccc2oc1=O | n | n | n | n | n | n
COc1ccccc1NC(=O)CCN1CC(C)OC(C)C1 (centres undefined) | + | n | n | n | n | n
O=C(CSc1ccccn1)Nc1cccc2ccccc12 | 59 | 1.8 | n | n | n | n
Cc1ccc(-c2csc(NC(=O)c3ccno3)n2)cc1 | n | n | 62 | n | n | n
COc1cc(/C=C2\C(=N)N3N=C(S(C)(=O)=O)SC3=NC2=O)ccc1OC(=O)c1cccs1 | n | n | n | n | n | n
O=C(CSc1nncc2ccccc12)N1CCOCC1 | n | n | n | n | 41.8 | n
COc1ccc(N2CCN(S(=O)(=O)CCNC(=O)C3CC3)CC2)cc1 | x | x | n | x | n | x
Cc1ccccc1S(=O)(=O)NC(=O)C1(C)CCN1C(=O)c1cccc(F)c1 (centres undefined) | x | x | x | x | n | x
O=C(O)CN1C(=O)/C(=C2\SC(=S)N(C(Cc3ccccc3)C(=O)O)C2=O)c2ccccc21 (centres undefined) | n | n | n | n | 39 | n
Cc1ccc(-c2csc(NC(=O)c3cccc(C)c3)c2C(=O)O)cc1 | x | x | n | x | n | x
CSc1ccc(CN(C)C(=O)c2cc(S(=O)(=O)NCc3ccccc3)ccc2C)cc1 | x | x | n | x | n | x
CN(C)CCCN1C(=O)c2cccc3c([N+](=O)[O-])ccc(c23)C1=O | n | u | n | 41 | 57 | n
CCC(=O)N1CCC(C)(C(=O)Nc2ccc3c(c2)OCCO3)C1 (centres undefined) | x | x | x | x | n | x
CC(C)(C)N1CC(C(=O)Nc2ccc(C(N)=O)cc2)CC1=O (centres undefined) | x | x | x | x | n | x
CCOc1ccccc1-c1ccc2nccn2c1 | x | x | x | x | n | x
Cc1ccc(N2C(=O)CC(Sc3ccccc3C(=O)O)C2=O)cc1 (centres undefined) | n | n | n | n | 50.0 | n
CN(Cc1ccccc1)C(=O)c1[nH]cnc1C(=O)N[C@@H](CCCCNC(=O)OC(C)(C)C)C(=O)OC(C)(C)C | 5.1 | 84 | n | n | n | n
Cc1nc(CN2C(=O)C3(CCC3)ON=C2c2cccc(Cl)c2)cs1 | x | x | x | x | n | x
CN(C)CCCN(C(=O)c1ccc(S(=O)(=O)N2CCc3ccccc3C2)cc1)c1nc2ccc(F)cc2s1 | n | n | n | 41 | n | n
O=C(COc1ccccc1)N=C1SC2CS(=O)(=O)CC2N1c1ccc(F)cc1 (centres undefined) | n | n | n | n | n | n
Nc1nnc(SC2CC(=O)N(c3ccccc3)C2=O)s1 (centres undefined) | n | n | n | n | 42.0 | n
CCOC(=O)c1cc2c(c(CCO)n1)[C@@H](CCO)N(S(=O)(=O)C(C)(C)C)C2 | x | x | x | x | n | x
O=C(COC(=O)c1cc(=O)[nH]c(=O)[nH]1)Nc1cccc(Cl)c1 | x | x | x | x | n | x
NS(=O)(=O)c1ccc2c(c1)C1C=CCC1C(C1CC=CCC1)N2 (centres undefined) | 82 | 53 | 65 | n | n | n
SMILES | PABP polyA inh | eIF4H inh | core dimer inh | DNA FID counter | MLLE-PAM2 inh | HCV NS3 hel inh
COc1cccc(CNC(=O)CSc2nc(=O)n(Cc3ccncc3)c3c2CCC3)c1 | x | x | n | x | n | x
Cc1nc(S/C(=C\c2ccc(-c3ccc(C(=O)O)c(Cl)c3)o2)C(=O)O)n[nH]1 | 55 | 75 | x | n | n | n
Cc1cccc2cc(-c3nc4ccc(C(=O)O)cc4[nH]3)c(=O)oc12 | n | 65 | n | n | n | n
Cc1ccc2nc3sc(C(=O)NCc4ccco4)c(N)c3cc2c1 | n | n | 53 | n | n | n
CCOC(=O)CC(=O)CSc1n[nH]c(=O)[nH]c1=O | n | n | n | n | n | n
CCc1c(C)nc2cc(-c3cccc(Br)c3)[nH]n2c1=O | n | n | n | n | n | n
CCc1nc2ccc(C(=O)N(C)CC(=O)Nc3ccc(F)c(F)c3F)cc2nc1CC | x | x | x | x | n | x
N#CC1=C(N)Oc2c(ccc3ccccc23)C1c1ccsc1 (centres undefined) | n | n | 71 | n | n | n
COc1ccc(NC(C)=[N+](C)CCNS(=O)(=O)c2ccc(Cl)cc2)cc1 | 56 | n | n | n | n | n
C=CCn1c(N)c(C(=O)OCC)sc1=S | n | n | n | n | 48.5 | n
C=CCOc1cccc(C2C(C(=O)c3cc4ccccc4o3)=C(O)C(=O)N2c2cc(C)on2)c1 (centres undefined) | n | n | n | n | n | n
O=C(N/N=C\c1ccc(COc2ccc([N+](=O)[O-])cc2)o1)c1ccc(Cl)cc1 | n | n | n | n | n | n
